The list is not random: actives were taken first. Their share in the collection is about 2.4%.
SIAE primary: blocks human sialic acid acetylesterase; Q9HAT2; SIAE FP-Rh probe binding, fluorescence polarization; inhibition, % at 9.66 µM; hit rate 0.69% among 370,000;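 active = inhibition above a cutoff: mean of compounds within the control limits plus 3 SD of those, cut at about 17% in these data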
JMJD2C inh: inhibitors of human GASC-1 (JMJD2C) demethylase | inhibition, % at 2.35 µM | AID 2099 | GST-JMJD2C(1-420) H3K9me3 demethylation, DELFIA europium | hit rate 0.069% among 330,000 | Q9H3R0;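 active = more than half of a compound's replicate wells show inhibition beyond 50%, single wells judged on their own value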;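 also: signal counts dimethyl H3K9 product captured on neutravidin plate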
PRMT1 inh: inhibitors of human PRMT1; AID 652257; Q99873; inhibition, % at 2.79 µM; hit rate 1.3% among 370,000; recombinant PRMT1, activity-based probe fluorescence polarization;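 active = inhibition above about 21% made by adding two undisclosed values, limit read from the data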
HTRA1 inh: inhibitors of human serine peptidase HTRA1; recombinant HTRA1, FP-rhodamine activity-based probe, fluorescence polarization; inhibition, % at 5.96 µM; hit rate 0.5% among 340,000; AID 504803; in the data active = inhibition above about 36%
Target sequence (Q92743 whole entry, looked up): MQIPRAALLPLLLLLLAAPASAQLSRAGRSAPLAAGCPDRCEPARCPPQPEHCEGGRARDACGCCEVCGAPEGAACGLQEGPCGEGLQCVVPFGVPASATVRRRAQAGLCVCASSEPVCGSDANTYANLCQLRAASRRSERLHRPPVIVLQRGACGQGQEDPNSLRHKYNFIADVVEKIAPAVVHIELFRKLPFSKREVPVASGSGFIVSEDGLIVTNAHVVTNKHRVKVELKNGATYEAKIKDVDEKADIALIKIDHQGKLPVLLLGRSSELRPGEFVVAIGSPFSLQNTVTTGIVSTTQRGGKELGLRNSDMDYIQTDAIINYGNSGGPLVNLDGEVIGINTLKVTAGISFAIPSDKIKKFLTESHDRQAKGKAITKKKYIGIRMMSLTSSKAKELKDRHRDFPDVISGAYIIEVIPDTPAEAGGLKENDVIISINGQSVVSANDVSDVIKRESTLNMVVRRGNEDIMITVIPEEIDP
mABHD4 FP: inhibitors of mouse ABHD4. inhibition, % at 8.92 µM. Q8VD66. purified mABHD4, FP-Rh probe fluorescence polarization. hit rate 0.54% among 370,000;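 active = inhibition exceeding the mean over every tested compound plus 3 SD, cut at about 30% in these data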
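assay system = mABHD4 protein | compound dosing = single nominal dose of 8.92 µM, 0.89% DMSO final | read-out basis = percent inhibition of probe binding, normalized to plate controls | schedule = Enzyme–compound pre-incubation 45 min, then probe 60 min, both 25 °C | detection = fluorescence polarization, excitation 525 nm, emission 598 nm, BODIPY TMR filters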
HTRA1 inh conf: HTRA1 (human) inhibition, confirmation; shares compounds with HTRA1 inh; recombinant HTRA1, FP-rhodamine activity-based probe, fluorescence polarization; inhibition, % at 5.96 µM; hit rate 66% among 1,600;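 active = mean inhibition over three repeats above a set limit taken from the earlier primary screen, cut at about 37% in these data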;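 also: inhibitors block probe binding so polarization drops and inhibition rises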
PRMT1 inh conf: confirmation of human PRMT1 inhibitors; shares compounds with PRMT1 inh; recombinant His-PRMT1, activity-based probe fluorescence polarization; inhibition, % at 2.79 µM; hit rate 42% among 3,300;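 active = mean inhibition across replicates above the hit cutoff derived for the earlier primary screen, cut at about 22% in these data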
ABHD4 confirm: ABHD4 (mouse) inhibition, FP confirmation | shares compounds with mABHD4 FP | purified mABHD4, FP-Rh probe fluorescence polarization | inhibition, % at 8.92 µM | hit rate 55% among 1,800 | AID 720658;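 active = mean inhibition across replicates above the hit cutoff set in the primary screen, cut at about 30% in these data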
SIAE inh conf: confirmation of human SIAE inhibitors. shares compounds with SIAE primary. SIAE FP-Rh activity-based probe, fluorescence polarization. inhibition, % at 9.66 µM. hit rate 13% among 2,300;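 active = mean inhibition of the replicates above the hit cutoff set in the primary screen, cut at about 17% in these data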;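 also: inhibitors lower polarization as more probe stays unbound to SIAE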
Of the large screens only hits and unclear results are named; the others gave an inactive call (follow-up assays come after a bar, where shown).

O=C(COC(=O)c1c2c(nc3ccccc13)/C(=C\c1ccco1)CC2)NC1CCCC1	SIAE primary 23, PRMT1 inh 28, HTRA1 inh 58, mABHD4 FP 63 (no result: JMJD2C inh) | HTRA1 inh conf inactive | PRMT1 inh conf inactive | ABHD4 confirm 32 | SIAE inh conf inactive
COc1cccc2c1C(=O)c1c(O)c3c(c(O)c1C2=O)C[C@@](O)(C(=O)CO)C[C@@H]3OC1CC(N)C(O)C(C)O1 (stereo partly drawn)	SIAE primary 54, PRMT1 inh 141, HTRA1 inh 73, mABHD4 FP 75 (no result: JMJD2C inh) | HTRA1 inh conf 65 | ABHD4 confirm 55 | SIAE inh conf 55
Nc1ccc(N2CCN(CCCCN3C(=O)C4CCCN4C3=O)CC2)cc1 (stereo not drawn)	SIAE primary 31, HTRA1 inh 38, mABHD4 FP 81 | HTRA1 inh conf inactive | ABHD4 confirm inactive | SIAE inh conf inactive
CCOC(=O)c1csc(NC(=O)C2CCCN(S(=O)(=O)c3ccc([N+](=O)[O-])cc3)C2)n1 (stereo not drawn)	none (no result: JMJD2C inh, HTRA1 inh)
CC(=O)NC(c1ccc(C(C)C)cc1)c1ccc2cccnc2c1O (stereo not drawn)	SIAE primary 23, HTRA1 inh 66 | HTRA1 inh conf 75 | SIAE inh conf 29
CCc1ccc2[nH]c3nc(N/N=C/c4ccc(O)cc4O)nnc3c2c1	SIAE primary 30, HTRA1 inh 61 | HTRA1 inh conf 63 | SIAE inh conf 29
Oc1ccc(O)c(C=NNC(=S)NC2CC3CC2C2C=CCC32)c1 (stereo not drawn)	SIAE primary 34, HTRA1 inh 47, mABHD4 FP 30 (no result: JMJD2C inh) | HTRA1 inh conf 73 | ABHD4 confirm 35 | SIAE inh conf 39
O=C(Nc1ccccc1Oc1ccccc1)c1cc([N+](=O)[O-])ccc1Cl	none
Oc1ccc(/C=N/N=C(c2ccccc2)c2ccccc2)c(O)c1O	SIAE primary 20, HTRA1 inh 66, mABHD4 FP 42 | HTRA1 inh conf 67 | ABHD4 confirm 34 | SIAE inh conf inactive
C=CC[C@@H]1NN2C(=O)[C@@H](CCCC)[C@@H]3c4cc5ccccc5cc4C=NN3[C@@H]2c2cc3ccccc3cc21	none (no result: JMJD2C inh, HTRA1 inh)
CC(=O)NC(c1ccc(C)cc1)c1cc(Cl)c2cccnc2c1O (stereo not drawn)	SIAE primary 20, HTRA1 inh 62 | HTRA1 inh conf 76 | SIAE inh conf inactive
CCOC(=O)C1CCN(C(=O)C(C)(C)NC(=O)Nc2ccc3c(c2)CCC3)CC1	none (no result: JMJD2C inh, HTRA1 inh)
O=C(Nc1nc2ncccn2c1-c1ccc(C(F)(F)F)cc1)c1ccccc1	none (no result: JMJD2C inh, HTRA1 inh)
CCOc1ccc(-c2nc(CSCC(=O)NC3CCC3)c(C)o2)cc1	none (no result: JMJD2C inh, HTRA1 inh)
COC(=O)C1CN(Cc2ccc(Cl)cc2)CCS(=O)(=O)N1Cc1cn(Cc2ccc(Cl)cc2)nn1 (stereo not drawn)	none (no result: JMJD2C inh, HTRA1 inh)
O=C(/C(=N/N=C/c1ccc(O)c(O)c1O)c1ccccc1)c1ccccc1	SIAE primary 33, PRMT1 inh 27, HTRA1 inh 79, mABHD4 FP 53 | HTRA1 inh conf 74 | ABHD4 confirm 47 | SIAE inh conf inactive
COc1ccc(CN2C/C(=C/c3ccc(C)cc3)N3C(=O)C[C@@H](c4ccccc4)N=C23)c(OC)c1	none (no result: JMJD2C inh, HTRA1 inh)
O=C(N/N=C/c1c(O)ccc2ccccc12)c1cccc(C(F)(F)F)c1	SIAE primary 25, HTRA1 inh 57 | HTRA1 inh conf 58 | SIAE inh conf inactive
Cc1ccc([N+](=O)[O-])cc1-c1[nH]c(-c2ccc(O)c(O)c2)nc1-c1ccccc1	SIAE primary 34, HTRA1 inh 69 | HTRA1 inh conf 85 | SIAE inh conf inactive
N#C/C(=C/c1ccc(O)c(O)c1)c1nc2ccccc2[nH]1	SIAE primary 29, PRMT1 inh 42, HTRA1 inh 65, mABHD4 FP 58 | HTRA1 inh conf 94 | PRMT1 inh conf 37 | ABHD4 confirm 65 | SIAE inh conf 51
CN1CCN(c2ccc3c(c2)Oc2ccccc2CN(Cc2cn(Cc4ccc(F)cc4)nn2)S3(=O)=O)CC1	none (no result: JMJD2C inh, HTRA1 inh)
Oc1ccc(/C=N/Nc2ccc(C(F)(F)F)cn2)cc1	none
COC(=O)CNC(=O)CNC1(C(=O)NCCc2c[nH]c3ccccc23)CCCCC1	none (no result: JMJD2C inh, HTRA1 inh)
COC(=O)c1ccccc1NC1=C/C(=N\S(=O)(=O)c2cccs2)c2ccccc2C1=O	none
Oc1cccc(C=Nc2cccc3ccccc23)c1O	SIAE primary 20, PRMT1 inh 38, HTRA1 inh 71, mABHD4 FP 53 | HTRA1 inh conf 53 | SIAE inh conf inactive
COC(=O)/C(=C/Nc1ccc(O)cc1)[N+](=O)[O-]	SIAE primary 25, PRMT1 inh 47, HTRA1 inh 45, mABHD4 FP 94 | HTRA1 inh conf inactive | ABHD4 confirm inactive | SIAE inh conf inactive
COc1ccc2[nH]c3c(c2c1)CCNC3c1ccc([N+](=O)[O-])o1 (stereo not drawn)	SIAE primary 21, PRMT1 inh 23, HTRA1 inh 43 | HTRA1 inh conf 47 | SIAE inh conf 22
N#CC1=C(N)Oc2ccc3ccc(O)cc3c2C1c1ccsc1 (stereo not drawn)	SIAE primary 126, PRMT1 inh 83, HTRA1 inh 126, mABHD4 FP 132 | HTRA1 inh conf 58 | PRMT1 inh conf inactive | ABHD4 confirm 88 | SIAE inh conf 63
COC(=O)[C@]12C[C@H](CC(=O)NCCCCc3ccccc3)C(=O)N(CCc3ccc(OC)c(OC)c3)C1=C[C@H](C(C)(C)C)O[C@@H]2C	none (no result: JMJD2C inh, HTRA1 inh)
Cc1ccccc1NC(=O)Nc1nnc([C@@H]2C[C@H](O)[C@@H](CO)O2)s1	none (no result: JMJD2C inh, HTRA1 inh)
CC1(c2ccc(F)cc2)OC(=O)c2c1ccc1ccccc21 (stereo not drawn)	none (no result: JMJD2C inh)
COc1cc2nc(Nc3ccc(C)c(Cl)c3)nc(N)c2cc1OC	SIAE primary 58, HTRA1 inh 36, mABHD4 FP 42 | HTRA1 inh conf 46 | ABHD4 confirm 66 | SIAE inh conf 62
CCOc1cc(N2CCOCC2)c(OCC)cc1NC(C)C(=O)N1CCN(CC)CC1 (stereo not drawn)	SIAE primary 27, HTRA1 inh 41, mABHD4 FP 41 | HTRA1 inh conf inactive | SIAE inh conf inactive
COc1cccc2c1C(=O)c1c(O)c3c(c(O)c1C2=O)CC(O)(C(C)=O)CC3OC1CC(N(C)C)C(O)C(C)O1 (stereo not drawn)	SIAE primary 64, PRMT1 inh 193, HTRA1 inh 68, mABHD4 FP 72 (no result: JMJD2C inh) | HTRA1 inh conf 68 | PRMT1 inh conf 154 | ABHD4 confirm 61 | SIAE inh conf 54

Screening results deposited in PubChem BioAssay by several laboratories.
